{
  "source": "ChEMBL document CHEMBL1154218",
  "about": "“Design and synthesis of dipeptidyl nitriles as potent, selective, and reversible inhibitors of cathepsin C” (Bioorg Med Chem Lett, 2009)",
  "key": {"Dipeptidyl peptidase 1": {"target": "Dipeptidyl peptidase 1 (Homo sapiens, UniProt P53634)", "sequence (P53634 25-134 limits assumed)": "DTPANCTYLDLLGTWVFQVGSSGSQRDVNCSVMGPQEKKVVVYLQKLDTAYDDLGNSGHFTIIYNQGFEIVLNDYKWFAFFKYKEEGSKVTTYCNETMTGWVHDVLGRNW", "sequence (P53634 231-394 limits assumed)": "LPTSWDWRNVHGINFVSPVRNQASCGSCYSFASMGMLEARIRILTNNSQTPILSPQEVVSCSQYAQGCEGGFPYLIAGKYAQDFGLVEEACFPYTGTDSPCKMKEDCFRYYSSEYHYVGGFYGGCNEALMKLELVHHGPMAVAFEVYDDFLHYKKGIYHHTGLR", "sequence (P53634 395-463 limits assumed)": "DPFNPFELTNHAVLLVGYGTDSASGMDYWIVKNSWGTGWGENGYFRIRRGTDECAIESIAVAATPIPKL", "test": "Inhibition of human recombinant cathepsin C", "outline": "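Enzyme: purified human recombinant cathepsin C. IC50 in nM given as mean with standard deviation of at least three experiments.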"}, "[1]": {"test": "Metabolic stability in rat whole blood assessed as compound remaining after 30 mins", "assay_type": "ADME, tissue-based", "details": "read-out: Activity", "outline": "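Compound incubated in fresh rat whole blood for 30 min at 25 °C. Read-out is % of intact parent remaining, with amide hydrolysis products (P2 amino acid, P1 amino nitrile) monitored.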"}, "[2]": {"test": "Clearance in iv dosed rat", "assay_type": "ADME, organism-based", "details": "in vivo", "outline": "(§1)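 Rats dosed intravenously. Plasma samples were analysed for parent and metabolites to give clearance (ml/min/kg) and half-life.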"}, "[3]": {"test": "Half life in iv dosed rat", "assay_type": "ADME, organism-based", "details": "in vivo", "outline": "as §1"}, "U-937": {"tested_on": "U-937", "test": "Cytotoxicity against human U937 cells at 30 uM up to 72 hrs", "assay_type": "functional, cell-based", "outline": "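Human U937 cells were exposed to compound at 30 µM for up to 72 h and assessed for cytotoxicity.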"}, "Rattus norvegicus": {"species_on_record": "Rattus norvegicus", "test": "Metabolic stability in rat whole blood"}},
  "data": [
    {"smiles": "CCS[C@@H]1CN[C@H](C(=O)N[C@H](C#N)Cc2ccccc2)C1", "values": [
      {"measurement": "IC50", "setting": "Dipeptidyl peptidase 1", "result": 0.271, "unit": "µM"}
    ]},
    {"smiles": "CS[C@@H]1CN[C@H](C(=O)NC2(C#N)CC2)C1", "values": [
      {"measurement": "IC50", "setting": "Dipeptidyl peptidase 1", "result": 0.336, "unit": "µM"}
    ]},
    {"smiles": "N#C[C@H](Cc1ccccc1)NC(=O)[C@@H]1CCCN1", "values": [
      {"measurement": "IC50", "setting": "Dipeptidyl peptidase 1", "result": 4.81, "unit": "µM"}
    ]},
    {"smiles": "CC(C)(C)[C@@H](C#N)NC(=O)[C@@H](N)Cc1cccs1", "values": [
      {"measurement": "IC50", "setting": "Dipeptidyl peptidase 1", "result": "> 3", "unit": "µM"},
      {"measurement": "remaining at 0.5 h", "setting": "[1]", "result": 83, "unit": "%"}
    ]},
    {"smiles": "N#C[C@H](Cc1c[nH]c2ccccc12)NC(=O)[C@@H](N)Cc1cccs1", "values": [
      {"measurement": "IC50", "setting": "Dipeptidyl peptidase 1", "result": 0.0058, "unit": "µM"},
      {"measurement": "remaining at 0.5 h", "setting": "[1]", "result": 0, "unit": "%"}
    ]},
    {"smiles": "CC1(C)CC1(C#N)NC(=O)[C@@H](N)Cc1cccs1", "note": "(stereo partly drawn)", "values": [
      {"measurement": "IC50", "setting": "Dipeptidyl peptidase 1", "result": 0.063, "unit": "µM"}
    ]},
    {"smiles": "CSCC[C@H](N)C(=O)N[C@H](C#N)Cc1c[nH]c2ccccc12", "values": [
      {"measurement": "IC50", "setting": "Dipeptidyl peptidase 1", "result": 0.2, "unit": "µM"}
    ]},
    {"smiles": "N#C[C@H](Cc1ccc(-c2ccccc2)s1)NC(=O)[C@@H](N)Cc1cccs1", "values": [
      {"measurement": "IC50", "setting": "Dipeptidyl peptidase 1", "result": 0.0003, "unit": "µM"},
      {"measurement": "clearance", "setting": "[2]", "result": "> 100", "unit": "mL/min/kg"},
      {"measurement": "half-life", "setting": "[3]", "result": "< 30", "unit": "min"}
    ]},
    {"smiles": "CS[C@@H]1CN[C@H](C(=O)N[C@H](C#N)Cc2ccccc2)C1", "values": [
      {"measurement": "IC50", "setting": "Dipeptidyl peptidase 1", "result": 0.029, "unit": "µM"}
    ]},
    {"smiles": "N#CC1(NC(=O)[C@@H]2C[C@H](F)CN2)CC1", "values": [
      {"measurement": "IC50", "setting": "Dipeptidyl peptidase 1", "result": 0.88, "unit": "µM"}
    ]},
    {"smiles": "C[C@@H]1CN[C@H](C(=O)N[C@H](C#N)Cc2ccccc2)C1", "values": [
      {"measurement": "IC50", "setting": "Dipeptidyl peptidase 1", "result": 2.5, "unit": "µM"}
    ]},
    {"smiles": "N#C[C@]1(NC(=O)[C@@H](N)Cc2cccs2)C[C@H]1c1ccccc1", "values": [
      {"measurement": "IC50", "setting": "Dipeptidyl peptidase 1", "result": 0.017, "unit": "µM"}
    ]},
    {"smiles": "N#C[C@@H](NC(=O)[C@@H](N)Cc1cccs1)C(c1ccccc1)c1ccccc1", "values": [
      {"measurement": "IC50", "setting": "Dipeptidyl peptidase 1", "result": 0.0038, "unit": "µM"},
      {"measurement": "clearance", "setting": "[2]", "result": "> 100", "unit": "mL/min/kg"},
      {"measurement": "half-life", "setting": "[3]", "result": "< 30", "unit": "min"}
    ]},
    {"smiles": "CS[C@@H]1CN[C@H](C(=O)N[C@H](C#N)Cc2ccc(-c3ccccc3)cc2)C1", "values": [
      {"measurement": "IC50", "setting": "Dipeptidyl peptidase 1", "result": 0.0017, "unit": "µM"}
    ]},
    {"smiles": "N#C[C@H](Cc1ccccc1)NC(=O)[C@@H](N)Cc1cccs1", "values": [
      {"measurement": "IC50", "setting": "Dipeptidyl peptidase 1", "result": 0.0009, "unit": "µM"},
      {"measurement": "clearance", "setting": "[2]", "result": "> 100", "unit": "mL/min/kg"},
      {"measurement": "half-life", "setting": "[3]", "result": "< 30", "unit": "min"},
      {"measurement": "remaining at 0.5 h", "setting": "[1]", "result": 0, "unit": "%"}
    ]},
    {"smiles": "CCSCC[C@H](N)C(=O)N[C@H](C#N)Cc1c[nH]c2ccccc12", "values": [
      {"measurement": "IC50", "setting": "Dipeptidyl peptidase 1", "result": 1.58, "unit": "µM"}
    ]},
    {"smiles": "N#CC1(NC(=O)[C@@H](N)Cc2cccs2)CCC1", "values": [
      {"measurement": "IC50", "setting": "Dipeptidyl peptidase 1", "result": 1.83, "unit": "µM"}
    ]},
    {"smiles": "N#C[C@H](Cc1ccccc1)NC(=O)[C@@H]1C[C@H](Cl)CN1", "values": [
      {"measurement": "IC50", "setting": "Dipeptidyl peptidase 1", "result": 0.495, "unit": "µM"}
    ]},
    {"smiles": "N#CC1(NC(=O)[C@@H](N)Cc2cccs2)CC1c1ccccc1", "note": "(mixture of isomers)", "values": [
      {"measurement": "IC50", "setting": "Dipeptidyl peptidase 1", "result": 1.23, "unit": "µM"}
    ]},
    {"smiles": "CCSC[C@H](N)C(=O)N[C@H](C#N)Cc1c[nH]c2ccccc12", "values": [
      {"measurement": "IC50", "setting": "Dipeptidyl peptidase 1", "result": 0.63, "unit": "µM"}
    ]},
    {"smiles": "N#C[C@H](CC1CCCCC1)NC(=O)[C@@H](N)Cc1cccs1", "values": [
      {"measurement": "IC50", "setting": "Dipeptidyl peptidase 1", "result": 0.0051, "unit": "µM"}
    ]},
    {"smiles": "CC(C)[C@H](N)C(=O)N[C@H](C#N)Cc1c[nH]c2ccccc12", "values": [
      {"measurement": "IC50", "setting": "Dipeptidyl peptidase 1", "result": 0.33, "unit": "µM"}
    ]},
    {"smiles": "CO[C@@H]1CN[C@H](C(=O)N[C@H](C#N)Cc2ccccc2)C1", "values": [
      {"measurement": "IC50", "setting": "Dipeptidyl peptidase 1", "result": 1.08, "unit": "µM"}
    ]},
    {"smiles": "N#CCNC(=O)[C@@H](N)Cc1cccs1", "values": [
      {"measurement": "IC50", "setting": "Dipeptidyl peptidase 1", "result": 0.017, "unit": "µM"},
      {"measurement": "remaining at 0.5 h", "setting": "[1]", "result": 6, "unit": "%"}
    ]},
    {"smiles": "N#C[C@H](Cc1nc2ccccc2s1)NC(=O)[C@@H](N)Cc1cccs1", "values": [
      {"measurement": "IC50", "setting": "Dipeptidyl peptidase 1", "result": 0.0007, "unit": "µM"},
      {"measurement": "clearance", "setting": "[2]", "result": "> 100", "unit": "mL/min/kg"},
      {"measurement": "half-life", "setting": "[3]", "result": "< 30", "unit": "min"}
    ]},
    {"smiles": "N#C[C@@]1(NC(=O)[C@@H](N)Cc2cccs2)C[C@@H]1c1ccccc1", "values": [
      {"measurement": "clearance", "setting": "[2]", "result": 35, "unit": "mL/min/kg"},
      {"measurement": "half-life", "setting": "[3]", "result": 84, "unit": "min"},
      {"measurement": "remaining at 0.5 h", "setting": "[1]", "result": "> 98", "unit": "%"},
      {"measurement": "Activity", "setting": "U-937", "result": "Not toxic"},
      {"measurement": "Stability", "setting": "Rattus norvegicus", "result": "Stable"}
    ]},
    {"smiles": "N#CC1(NC(=O)[C@@H](N)Cc2cccs2)CC1", "values": [
      {"measurement": "IC50", "setting": "Dipeptidyl peptidase 1", "result": 0.012, "unit": "µM"},
      {"measurement": "clearance", "setting": "[2]", "result": 113, "unit": "mL/min/kg"},
      {"measurement": "half-life", "setting": "[3]", "result": 30, "unit": "min"},
      {"measurement": "remaining at 0.5 h", "setting": "[1]", "result": 92, "unit": "%"}
    ]},
    {"smiles": "N#C[C@H](CCc1ccccc1)NC(=O)[C@@H](N)Cc1cccs1", "values": [
      {"measurement": "IC50", "setting": "Dipeptidyl peptidase 1", "result": 0.011, "unit": "µM"}
    ]},
    {"smiles": "N#C[C@H](Cc1ccc(-c2ccccc2)cc1)NC(=O)[C@@H]1C[C@H](F)CN1", "values": [
      {"measurement": "IC50", "setting": "Dipeptidyl peptidase 1", "result": 0.0082, "unit": "µM"}
    ]},
    {"smiles": "CC(C)(C#N)NC(=O)[C@@H](N)Cc1cccs1", "values": [
      {"measurement": "IC50", "setting": "Dipeptidyl peptidase 1", "result": 1.42, "unit": "µM"}
    ]},
    {"smiles": "N#C[C@H](Cc1ccc2ccccc2c1)NC(=O)[C@@H](N)Cc1cccs1", "values": [
      {"measurement": "IC50", "setting": "Dipeptidyl peptidase 1", "result": 0.001, "unit": "µM"},
      {"measurement": "clearance", "setting": "[2]", "result": "> 100", "unit": "mL/min/kg"},
      {"measurement": "half-life", "setting": "[3]", "result": "< 30", "unit": "min"}
    ]},
    {"smiles": "N#C[C@]1(NC(=O)[C@@H]2C[C@H](F)CN2)C[C@H]1c1ccccc1", "values": [
      {"measurement": "IC50", "setting": "Dipeptidyl peptidase 1", "result": 2.19, "unit": "µM"}
    ]},
    {"smiles": "CSCC[C@H](N)C(=O)NCCc1c[nH]c2ccccc12", "values": [
      {"measurement": "IC50", "setting": "Dipeptidyl peptidase 1", "result": 11, "unit": "µM"}
    ]},
    {"smiles": "N#C[C@H](Cc1ccccc1)NC(=O)[C@@H]1C[C@H](F)CN1", "values": [
      {"measurement": "IC50", "setting": "Dipeptidyl peptidase 1", "result": 0.133, "unit": "µM"}
    ]},
    {"smiles": "N#C[C@H](Cc1ccc(F)cc1)NC(=O)[C@@H]1CCCN1", "values": [
      {"measurement": "IC50", "setting": "Dipeptidyl peptidase 1", "result": "> 10", "unit": "µM"}
    ]},
    {"smiles": "CC(C)[C@@H](C#N)NC(=O)[C@@H](N)Cc1cccs1", "values": [
      {"measurement": "IC50", "setting": "Dipeptidyl peptidase 1", "result": 0.215, "unit": "µM"},
      {"measurement": "remaining at 0.5 h", "setting": "[1]", "result": 11, "unit": "%"}
    ]}
  ]
}
